# Paper PMC4582152 (International Journal of Biological Sciences, 2015)
# Tests used:
# [1] = test system: DhelOBP21-T119N mutant; test: Competitive fluorescence binding assay with 1-NPN as probe, mutant T119N; design: species or system Dastarcus helophoroides; details: for Binding ability of mutant T119N compared with DhelOBP-WT: pH 7.4; for Binding affinity of mutant T119N compared with DhelOBP-WT: pH 5.0
# How it was run: (§1)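 Competitive displacement at pH 7.4 or pH 5.0: 2 μM recombinant protein with a standard concentration of 1-NPN, titrated with aliquots of odorant volatiles (stocks in methanol). Fluorescence is read as for the 1-NPN titration. IC50 is the competitor concentration that halves the initial fluorescence. Ki = IC50/(1+[1-NPN]/K1-NPN), using the Scatchard Kd. Three independent measurements; reported as 1/Ki*1000.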
# [2] = test system: DhelOBP21-I84N mutant; test: Competitive fluorescence binding assay with 1-NPN as probe, mutant I84N; design: species or system Dastarcus helophoroides
# How it was run: as §1
Binding ability of mutant T119N compared with DhelOBP-WT [1],Binding affinity of mutant I84N compared with DhelOBP-WT ([2]; pH 5.0),Binding affinity of mutant T119N compared with DhelOBP-WT [1],Binding affinity of mutant I84N compared with DhelOBP-WT ([2]; pH 7.4),Compound
greater binding ability,relatively higher affinities,–,–,"Cc1cc(C(C)(C)C)c(O)c(C(C)(C)C)c1 [Butylated hydroxytoluene, butylated hydroxytoluene]"
–,did not show any apparent difference,did not show any apparent difference,–,"CC12CCC(CC1=O)C2(C)C (stereo not shown) [Camphor, camphor]"
–,–,relatively higher affinity,better than with DhelOBP-WT,CC1=CCC(=C(C)C)CC1 [Terpinolene]

# The next lines start with the compound.
Compound,Binding ability of mutant T119N compared with DhelOBP-WT [1],Binding affinity of mutant I84N compared with DhelOBP-WT ([2]; pH 5.0),Binding affinity of mutant T119N compared with DhelOBP-WT [1],Binding affinity of mutant I84N compared with DhelOBP-WT ([2]; pH 7.4)
"C=C1C2CCC(C2)C1(C)C (stereo not shown) [Camphene, camphene]",declined significantly,did not show any apparent difference,did not show any apparent difference,–
"C=CC(=C)CCC=C(C)C [Myrcene, myrcene]",declined significantly,–,–,–
